Laboratory results from the RNAGym collection of RNA variant scans (doi:10.1126/science.aae0568).
Fewer inactive variants are shown than the library holds.

B1: tRNA (parent)
chain: GUUCCGUUGGCGUAAUGGUAACGCGUCUCCCUCCUAAGGAGAAGACUGCGGGUUCGAGUCCCGUACGGAACG

Variants of: B1
Assay: yeast fitness relative to wild type (ratio to wild type); higher = fitter; tRNA-Arg(CCU), competitive growth, 37 C, YPD
Summary of the method: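 For this measurement, the tRNA-Arg(CCU) gene was varied by chemical synthesis at a 3% per-site mutation rate across 69 sites, and each variant was placed at the native genomic locus in Saccharomyces cerevisiae. The pooled strains went through a 24-hour competition in YPD at 37°C in six parallel replicates, with amplicons from start and end populations read by 100-nucleotide paired-end sequencing. Darwinian fitness relative to wild type followed from the change in each genotype's frequency. Genotypes needed ≥ 100 starting reads, and estimates < 0.5 were set to 0.5.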

U7C U32G G56U and U7C C31G C34U C55U G58A C61U G68C cannot be ordered by yeast fitness: no more than 0.5 for the first, no more than 0.5 for the second.

Going from U8A A14C C31A G41C C49A G56A A70C to U7G A20U C46G, the yeast fitness rises from 0.533 to 0.562.

Compared with U7C C55G, U7C C55A is lower in yeast fitness: 0.628 for the first, 0.567 for the second.

First: U7C G12C U32A G39A C49G
Second: U7G C24A C46G U59C C62G
The yeast fitness of the first is higher: 0.602 for the first, no more than 0.5 for the second.

First: U7C C33G U59C
Second: U7G A14G U35G A43G U59A
The yeast fitness of the first is lower: 0.59 for the first, 0.669 for the second.

First: U7G C33U A42C A43C C49U A69U
Second: U7G C34G A43U
The yeast fitness of the first is lower: no more than 0.5 for the first, 0.661 for the second.

Going from U7G C49U A65G to U7C C11U C61U A65G G68C, the yeast fitness falls from 0.83 to no more than 0.5.

Compared with U7C U26C, U7G C24G A65U C66U is lower in yeast fitness: 0.866 for the first, no more than 0.5 for the second.

U7C G41A A42C G50C G52A A70G and U7G U16G C61U cannot be ordered by yeast fitness: no more than 0.5 for the first, no more than 0.5 for the second.

Going from U7G A37G C55G to U7G G58A, the yeast fitness rises from no more than 0.5 to 0.942.

First: U7C C22G A40U A69C
Second: U7C C31G G41A G52C C60U C62G C66G
The yeast fitness of the first is higher: 0.574 for the first, no more than 0.5 for the second.

Compared with U7C C33U C49U A70U, U7C C31U A36U A43C C55G is higher in yeast fitness: no more than 0.5 for the first, 0.539 for the second.

U7G G12A U13C C33U C34U A42C G50A and U7G U13C A37U C60G cannot be ordered by yeast fitness: no more than 0.5 for the first, no more than 0.5 for the second.

Compared with U7G A40C C55G, U7G U47C is higher in yeast fitness: 0.591 for the first, 0.845 for the second.

Compared with U7G G18A G48A, U7C G38A G58C is higher in yeast fitness: no more than 0.5 for the first, 0.648 for the second.

Compared with U8A A15U C27G A36G A70C, U7C G48C C62U is higher in yeast fitness: no more than 0.5 for the first, 0.548 for the second.

Compared with U7C C61A, U7C U28A G48C C62U A70C is lower in yeast fitness: 0.678 for the first, no more than 0.5 for the second.

First: U7C C33U
Second: U7C U32A
The yeast fitness of the first is lower: 0.713 for the first, 0.761 for the second.

Compared with U7C U16C, U7C G10A C24G C34U A43U is lower in yeast fitness: 0.831 for the first, no more than 0.5 for the second.

U7G C11U G12C C33U G63C G68U and U7G A14U U26A C61A cannot be ordered by yeast fitness: no more than 0.5 for the first, no more than 0.5 for the second.

U7C C22U C31A G38A C46G G67C and U7C U19A C62A G67C cannot be ordered by yeast fitness: no more than 0.5 for the first, no more than 0.5 for the second.

Going from U7C G41A A42C G50C G63A A70G to U7G G44A C61U, the yeast fitness rises from 0.555 to 0.689.

Compared with U7G A45C G51C U53C, U8A A14G C24G A45C is higher in yeast fitness: no more than 0.5 for the first, 0.632 for the second.

First: U7G G44C
Second: U7C C46A
The yeast fitness of the first is lower: 0.666 for the first, 0.798 for the second.

First: U7C G41A A42C G50C A69U
Second: U7C C49U G56A A65C
The yeast fitness of the first is lower: 0.556 for the first, 0.607 for the second.

First: U7C C34G G39C A42G C46G C61G
Second: U7C G18C C61U
The yeast fitness of the first is higher: 0.538 for the first, no more than 0.5 for the second.

Compared with U7G G48A G68U A70C, U8A A14C C24U U26A U28G U54G is lower in yeast fitness: 0.541 for the first, no more than 0.5 for the second.

U7C G51C A57U and U8A A14U A42G cannot be ordered by yeast fitness: no more than 0.5 for the first, no more than 0.5 for the second.

U7C C24U C30G A45C C61G and U7C U32C A45U G67A cannot be ordered by yeast fitness: no more than 0.5 for the first, no more than 0.5 for the second.

First: U7C C33U U53C
Second: U7C C33A C49A
The yeast fitness of the first is higher: 0.599 for the first, no more than 0.5 for the second.

First: U7C G18A C30U C34A
Second: U7C U59C
The yeast fitness of the first is lower: no more than 0.5 for the first, 0.846 for the second.

First: U7C G56A
Second: U7C G56C
The yeast fitness of the first is higher: 0.977 for the first, 0.692 for the second.

U7G C27U C33U A57U and U7C C49U C55A cannot be ordered by yeast fitness: no more than 0.5 for the first, no more than 0.5 for the second.

U7G A14C G63C and U7C G48A U54A C55G A65U cannot be ordered by yeast fitness: no more than 0.5 for the first, no more than 0.5 for the second.

First: U7G C62G
Second: U7C C29U C46U A65U
The yeast fitness of the first is higher: 0.603 for the first, no more than 0.5 for the second.

Going from U7G G9C G50C to U7G A15U A45C C46U G56A G67C, the yeast fitness falls from 0.668 to no more than 0.5.

First: U7G C30A C62A
Second: U7G U59A
The yeast fitness of the first is lower: no more than 0.5 for the first, 0.754 for the second.

U7C C11U C34A A45C G68A and U7C G12A U13G A14C U35C C49U cannot be ordered by yeast fitness: no more than 0.5 for the first, no more than 0.5 for the second.

Compared with U7G G48A, U7G A14U is lower in yeast fitness: 0.847 for the first, 0.675 for the second.

Going from U7C G18A C31A G56C to U7C U28C G41A A42C G50C A70G, the yeast fitness rises from no more than 0.5 to 0.572.

First: U7G C31G A36C
Second: U7G A15C C24U A43G G51A U54C
The yeast fitness of the first is lower: no more than 0.5 for the first, 0.634 for the second.

First: U7C G23A C33G
Second: U7G C33U
The yeast fitness of the first is lower: no more than 0.5 for the first, 0.749 for the second.
